Structures are written as SMILES. The source made the active and inactive calls. The rule behind the calls is not given here.

Consider two molecules from ChEMBL document CHEMBL4028872, “Structure-Activity Relationship, Pharmacological Characterization, and Molecular Modeling of Noncompetitive Inhibitors of the Betaine/γ-Aminobutyric Acid Transporter 1 (BGT1)” (J Med Chem, 2017).

Assay [1] has as its target Sodium- and chloride-dependent betaine transporter (Homo sapiens, UniProt P48065, Q299L). As to the kind of experiment: Inhibition of human BGT1 Q299L mutant expressed in tsA201 cells assessed as reduction in [3H]GABA uptake after 3 mins by scintillation counting method. In kind it is cell-based. Summed up:
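Site-directed mutant transporters transiently transfected (PolyFect) into tsA201 cells, plated and used about 24 h later. Cells were washed with HBSS containing 20 mM HEPES, 1 mM CaCl2 and 1 mM MgCl2, pH 7.4. IC50 was taken from variable-slope sigmoidal fits. Triplicates, at least three independent experiments.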

The target of assay [2] is T1, Sodium- and chloride-dependent betaine transporter (Homo sapiens, UniProt P48065).
T1 sequence (P48065 whole entry): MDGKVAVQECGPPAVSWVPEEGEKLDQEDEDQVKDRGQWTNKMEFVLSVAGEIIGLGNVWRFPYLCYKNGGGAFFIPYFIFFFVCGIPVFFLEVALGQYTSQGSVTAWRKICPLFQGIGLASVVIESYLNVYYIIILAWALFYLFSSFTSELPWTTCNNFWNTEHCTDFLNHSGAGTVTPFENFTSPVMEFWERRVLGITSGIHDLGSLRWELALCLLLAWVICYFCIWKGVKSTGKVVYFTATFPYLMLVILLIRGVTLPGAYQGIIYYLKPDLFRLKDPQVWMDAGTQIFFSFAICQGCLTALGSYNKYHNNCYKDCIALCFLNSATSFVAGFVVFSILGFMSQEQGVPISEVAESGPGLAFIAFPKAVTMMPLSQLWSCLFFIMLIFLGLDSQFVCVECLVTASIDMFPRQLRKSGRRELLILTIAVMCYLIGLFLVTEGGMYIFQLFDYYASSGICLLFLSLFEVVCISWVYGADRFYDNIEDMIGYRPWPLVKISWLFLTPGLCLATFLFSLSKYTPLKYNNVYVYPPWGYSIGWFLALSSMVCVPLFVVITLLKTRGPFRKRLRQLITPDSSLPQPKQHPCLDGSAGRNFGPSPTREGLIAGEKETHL
As to the kind of experiment: Inhibition of human BGT1 expresses in tsA201 cells assessed as reduction in [3H]GABA uptake after 3 mins by scintillation counting method. The class given is cell-based. Summed up:
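tsA201 cells transiently transfected with wild-type or mutant human BGT1 (PolyFect) were plated about 24 h before assay. Three ice-cold washes followed, then scintillation counting.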

The target of assay [3] is T2, Sodium- and chloride-dependent GABA transporter 3 (Homo sapiens, UniProt P48066).
T2 sequence (P48066 whole entry): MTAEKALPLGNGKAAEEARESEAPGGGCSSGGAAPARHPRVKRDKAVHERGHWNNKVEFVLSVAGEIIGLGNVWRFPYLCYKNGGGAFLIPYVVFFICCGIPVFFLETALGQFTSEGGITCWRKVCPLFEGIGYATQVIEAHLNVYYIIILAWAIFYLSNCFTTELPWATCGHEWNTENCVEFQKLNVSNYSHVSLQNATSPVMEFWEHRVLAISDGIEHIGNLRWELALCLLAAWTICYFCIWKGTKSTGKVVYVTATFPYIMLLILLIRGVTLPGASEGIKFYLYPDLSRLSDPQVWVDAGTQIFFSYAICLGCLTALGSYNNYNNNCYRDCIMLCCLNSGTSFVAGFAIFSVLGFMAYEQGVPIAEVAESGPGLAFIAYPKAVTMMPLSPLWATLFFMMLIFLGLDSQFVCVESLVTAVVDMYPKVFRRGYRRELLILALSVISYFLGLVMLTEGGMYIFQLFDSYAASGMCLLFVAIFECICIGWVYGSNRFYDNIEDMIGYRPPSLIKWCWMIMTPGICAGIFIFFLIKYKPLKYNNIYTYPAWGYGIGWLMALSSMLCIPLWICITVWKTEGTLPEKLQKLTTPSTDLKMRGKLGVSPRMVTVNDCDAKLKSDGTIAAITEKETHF
As to the kind of experiment: Inhibition of human GAT3 expresses in tsA201 cells assessed as reduction in [3H]GABA uptake after 3 mins by scintillation counting method. In kind it is cell-based. Summed up: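 Wild-type human GAT transiently expressed in tsA201 cells via pcDNA5/FRT and PolyFect. Uptake of 30 nM [3H]GABA was run for 3 min at 37 °C in HBSS/20 mM HEPES with 1 mM CaCl2 and 1 mM MgCl2, pH 7.4, across a range of test concentrations. Ice-cold washes were followed by scintillation counting. IC50 was obtained by sigmoidal variable-slope fitting, reported as mean pIC50 ± S.E.M.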

Assay [4] has as its target Sodium- and chloride-dependent GABA transporter 3 (Homo sapiens, UniProt P48066, S468Y). In words: Inhibition of human GAT3 S468Y mutant expresses in tsA201 cells assessed as reduction in [3H]GABA uptake after 3 mins by scintillation counting method. In kind it is cell-based. The method in brief: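 Site-directed mutant transporters transiently transfected (PolyFect) into tsA201 cells, plated and used about 24 h later. Cells were washed with HBSS containing 20 mM HEPES, 1 mM CaCl2 and 1 mM MgCl2, pH 7.4. Uptake of 30 nM [3H]GABA was run with varied inhibitor concentrations for 3 min at 37 °C, then three ice-cold washes and scintillation counting. IC50 was taken from variable-slope sigmoidal fits. Triplicates, at least three independent experiments.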

Assay [5] addresses D(4) dopamine receptor (Homo sapiens) (UniProt P21917). In words: Displacement of [3H]N-methylspiperone from human Dopamine receptor D4 receptor at 10 uM after 90 mins by scintillation counting method.
For assay [6], the target named is Sodium- and chloride-dependent GABA transporter 1 (Mus musculus, UniProt P31648). As to the kind of experiment: Inhibition of mouse GAT1 expressed in HEK293 cells assessed as reduction in [3H]GABA uptake after 3 mins by scintillation counting method. The class given is cell-based. Summed up:
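HEK293 lines stably expressing a single mouse GAT subtype, kept under blasticidin-S (5 µg/mL) selection. Cells were assayed about 24 h after plating with 30 nM [3H]GABA plus varying compound concentrations for 3 min at 37 °C in HBSS buffered with 20 mM HEPES (1 mM CaCl2, 1 mM MgCl2, pH 7.4). Cells were washed ice-cold and radioactivity counted. IC50 came from sigmoidal variable-slope fits.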

Sequence of D(4) dopamine receptor (Homo sapiens) (P21917 whole entry): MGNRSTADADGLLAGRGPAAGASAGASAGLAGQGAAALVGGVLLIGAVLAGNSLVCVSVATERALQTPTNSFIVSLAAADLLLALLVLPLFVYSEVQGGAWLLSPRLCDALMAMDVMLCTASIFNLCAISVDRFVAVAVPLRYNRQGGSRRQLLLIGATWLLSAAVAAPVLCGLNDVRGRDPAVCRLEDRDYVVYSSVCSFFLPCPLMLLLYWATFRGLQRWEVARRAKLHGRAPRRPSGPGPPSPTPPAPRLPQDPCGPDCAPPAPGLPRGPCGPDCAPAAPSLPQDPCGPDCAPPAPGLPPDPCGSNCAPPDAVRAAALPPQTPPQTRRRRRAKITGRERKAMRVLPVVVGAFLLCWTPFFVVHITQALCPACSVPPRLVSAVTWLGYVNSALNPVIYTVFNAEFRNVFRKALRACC
Sequence of Sodium- and chloride-dependent betaine transporter (Homo sapiens, UniProt P48065, Q299L) (P48065 whole entry Q299L): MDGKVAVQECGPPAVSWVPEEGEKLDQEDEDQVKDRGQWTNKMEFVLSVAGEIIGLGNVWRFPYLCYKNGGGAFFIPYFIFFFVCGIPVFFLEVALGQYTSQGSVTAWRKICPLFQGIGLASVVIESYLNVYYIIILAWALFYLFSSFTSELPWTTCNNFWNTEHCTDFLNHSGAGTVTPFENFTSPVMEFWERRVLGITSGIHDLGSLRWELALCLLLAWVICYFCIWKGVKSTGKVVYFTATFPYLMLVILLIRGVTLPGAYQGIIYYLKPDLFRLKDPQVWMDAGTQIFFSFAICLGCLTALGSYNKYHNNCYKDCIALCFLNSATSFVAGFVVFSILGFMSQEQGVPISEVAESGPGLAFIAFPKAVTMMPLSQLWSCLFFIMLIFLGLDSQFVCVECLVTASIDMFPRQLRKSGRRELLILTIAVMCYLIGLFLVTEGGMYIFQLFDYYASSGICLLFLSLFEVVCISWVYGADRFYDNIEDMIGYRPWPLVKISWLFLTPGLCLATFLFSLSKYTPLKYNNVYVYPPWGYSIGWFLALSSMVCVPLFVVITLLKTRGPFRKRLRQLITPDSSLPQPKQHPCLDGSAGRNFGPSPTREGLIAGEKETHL
Sequence of Sodium- and chloride-dependent GABA transporter 3 (Homo sapiens, UniProt P48066, S468Y) (P48066 whole entry S468Y): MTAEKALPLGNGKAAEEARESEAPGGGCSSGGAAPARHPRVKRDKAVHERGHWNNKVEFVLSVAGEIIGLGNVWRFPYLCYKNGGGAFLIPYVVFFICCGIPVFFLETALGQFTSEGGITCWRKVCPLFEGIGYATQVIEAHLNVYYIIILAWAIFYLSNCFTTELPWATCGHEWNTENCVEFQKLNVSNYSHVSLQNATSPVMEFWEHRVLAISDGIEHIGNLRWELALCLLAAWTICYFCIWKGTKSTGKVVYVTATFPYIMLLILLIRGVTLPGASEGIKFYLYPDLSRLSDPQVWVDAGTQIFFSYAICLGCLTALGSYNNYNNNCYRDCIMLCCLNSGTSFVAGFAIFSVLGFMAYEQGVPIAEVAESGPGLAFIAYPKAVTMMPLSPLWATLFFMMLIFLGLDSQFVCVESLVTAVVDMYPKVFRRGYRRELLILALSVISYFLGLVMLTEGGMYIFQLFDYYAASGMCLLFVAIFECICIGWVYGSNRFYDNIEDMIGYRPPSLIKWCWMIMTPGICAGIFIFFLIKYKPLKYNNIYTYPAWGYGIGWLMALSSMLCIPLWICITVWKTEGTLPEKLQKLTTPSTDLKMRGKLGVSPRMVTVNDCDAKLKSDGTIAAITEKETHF

Consider `O=C(NC1CCN(Cc2ccccc2)CC1)c1ccc(Cl)nc1Cl`, for which the IC50 in assay [1] is 8 µM; in assay [2] (read-out: IC50), 44 µM; in assay [2] (read-out: pIC50 (converted)), 40.7 µM; in assay [3] (read-out: IC50), above 1000 µM; in assay [4] it was above 1000 µM; in assay [6] it was above 400 µM. The inhibition result in assay [5] is “inactive”.

For `O=C(NC1CCN(Cc2ccccc2)CC1)c1ccc(Cl)cc1Cl`, the IC50 in assay [1] is 3 µM; in assay [2] (read-out: IC50), 18 µM; in assay [3], above 100 µM; in assay [4] it was above 300 µM; in assay [6], above 200 µM. Besides, the inhibition result in assay [5] was “Active”.
